# Measured values from different studies.
# Each line is one published result; the experiments were not run side by side.
# AXL: Tyrosine-protein kinase receptor UFO (AXL, Homo sapiens, UniProt P30530)
SMILES,target,assay,setting,endpoint,result
Cn1cncc1[C@](O)(COc1ccc(C#N)cc1-c1ccc(OC(F)(F)F)cc1)c1ccc(C#N)cc1,AXL,"cell-free assay, competition with immobilised ligand",1 µM,remaining binding,100%
COc1ncccc1-c1cnn2ccc(N3CCN(C(=O)OC(C)C)CC3)nc12,AXL,"binding, competition with immobilised ligand",1 µM,remaining binding,100%
Cn1cc(-c2cc(F)cc(N3CCn4c(cc5c4CCCC5)C3=O)c2CO)cc(Nc2ccc(N3CCN(C4COC4)CC3)cn2)c1=O,AXL,"enzyme activity, inhibitor",0.1 µM,inhibition,12%
Cc1nn(C)cc1-c1nc2c(N3CCN(Cc4ccc(Cl)cc4)CC3)c(Cl)cnc2[nH]1,AXL,"binding, competition with immobilised ligand",1 µM,remaining binding,2.2%
O=c1[nH]c2ccccc2n1C1CCN(Cc2ccc(-c3[nH]c4cc5ncnc5cc4nc3-c3ccccc3)cc2)CC1,AXL,cell-free assay,0.5 µM,remaining signal,105%
Cn1cc(-c2cccc(N3CCc4c(sc5c4CC(C)(C)C5)C3=O)c2CO)cc(Nc2ccncn2)c1=O,AXL,"enzyme activity, inhibitor",1 µM,inhibition,3%
Nc1ncc(-c2nc(N3CCOCC3)nc(N3CCOCC3)n2)c(C(F)F)n1,AXL,"binding, competition with immobilised ligand",10 µM,remaining binding,91%
CC(C)(C)c1cc(C=C(C#N)C#N)cc(Br)c1O,AXL,"enzyme activity, inhibitor",0.5 µM,remaining activity,103%
C#Cc1n[nH]c2c(-c3cn(C(C)c4ccccn4)c(=O)[nH]c3=O)cc(F)cc12 (centres unmarked),"Tyrosine-protein kinase receptor UFO (AXL, Homo sapiens, UniProt P30530, R499C)","enzyme activity, inhibitor",1 µM,inhibition,67.6%
N#CC1(c2ccccn2)CCN(Cc2cc(C(=O)O)c(=O)n3ccccc23)CC1,AXL,"cell-free assay, competition with immobilised ligand",1 µM,remaining binding,91%
COc1cc(Nc2ncc(F)c(Nc3ccc4c(n3)NC(=O)C(C)(C)O4)n2)cc(OC)c1OC,AXL,"binding, competition with immobilised ligand",10 µM,inhibition,100%
